Results reported in ChEMBL document CHEMBL4020838, “The Discovery of ( S)-1-(6-(3-((4-(1-(Cyclopropanecarbonyl)piperidin-4-yl)-2-methylphenyl)amino)-2,3-dihydro-1 H-inden-4-yl)pyridin-2-yl)-5-methyl-1 H-pyrazole-4-carboxylic Acid, a Soluble Guanylate Cyclase Activator Specifically Designed for Topical Ocular Delivery as a Therapy for Glaucoma” (J Med Chem, 2018).
Activity calls are given as the source filed them. No cut-off for these calls is given here.

Tests used:
[1] = system: Oryctolagus cuniculus; experiment: Toxicity in New Zealand albino rabbit assessed as excessive blinking at 30 ug administered as single topical dose measured up to 24 hrs post dose; details: in vivo, topical_or_ocular
[2] = Activation of soluble guanylate cyclase in human GTM3 cells assessed as increase in cGMP production after 30 mins by fluorescence assay; type: cell-based
Summary of the method: (§1)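 Immortalized glaucomatous trabecular meshwork (GTM-3) cells expressing endogenous levels of sGC were used. cGMP was read across a dose range. EC50 and Emax were derived from the dose-response curve.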

[3] = system: Oryctolagus cuniculus; experiment: Toxicity in New Zealand albino rabbit assessed as conjunctival hyperemia at 30 ug administered as single topical dose measured up to 24 hrs post dose; details: in vivo, topical_or_ocular
[4] = Activation of HUVEC-derived soluble guanylate cyclase expressed in CHOK1 cells assessed as increase in cGMP production after 1 hr by HTRF assay; type: cell-based
Summary of the method: (§2)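 High-throughput assay in Chinese hamster ovary cells expressing sGC. cGMP was measured across a dose range. EC50 and Emax (maximal cGMP produced) were taken from the dose-response curve.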

[5] = organism: Homo sapiens; experiment: Activation of HUVEC-derived soluble guanylate cyclase expressed in CHOK1 cells assessed as increase in cGMP production after 1 hr by HTRF assay relative to 1-{6-[5-chloro-2-({4-[trans-4-(trifluoromethyl)cyclohexyl]-benzyl}oxy)phenyl)pyridin-2-yl)-5-(trifluoromethyl)-1H-pyrazole-4-carboxylic acid; type: cell-based; summary of the method: as §2
[6] = organism: Homo sapiens; experiment: Activation of soluble guanylate cyclase in human GTM3 cells assessed as increase in cGMP production after 30 mins by fluorescence assay relative to 1-{6-[5-chloro-2-({4-[trans-4-(trifluoromethyl)cyclohexyl]-benzyl}oxy)phenyl)pyridin-2-yl)-5-(trifluoromethyl)-1H-pyrazole-4-carboxylic acid; type: cell-based; summary of the method: as §1
[7] = system: Cynomolgus monkey; experiment: Toxicity in laser-induced ocular hypertensive cynomolgus monkey eye at 30 ug administered as single topical dose; parameters: species or system Macaca fascicularis; details: in vivo, topical_or_ocular
[8] = system: Oryctolagus cuniculus; experiment: Toxicity in New Zealand albino rabbit eye up to 300 ug administered as single topical dose measured up to 24 hrs post dose; details: in vivo, topical_or_ocular
[9] = Dissociation constant, pKa of the compound; type: physicochemical
[10] = system: Cynomolgus monkey; experiment: Reduction of intraocular pressure in laser-induced ocular hypertensive cynomolgus monkey at 30 ug administered as single topical dose measured after 6 to 24 hrs; type: functional; details: Macaca fascicularis

SMILES | EC50 [4] [nM] | EC50 ([4]; CHO-K1, 1 h) [nM] | EC50 ([2]; Homo sapiens, GTM3, 0.5 h) [nM] | Emax [5] [%] | Emax [6] [%] | also measured
Cc1cc(C2CCN(C(=O)C3CC3)CC2)ccc1NC1CCc2cccc(-c3cccc(-n4ncc(C(=O)O)c4C(F)(F)F)n3)c21 (single isomer, unassigned; (+)) [listing 2 of 2 here] |  |  |  | 100 | 89 | 
Cc1cc(C2CCN(C(=O)C3CC3)CC2)ccc1OC1CCc2cccc(-c3cccc(-n4ncc(C(=O)O)c4C(F)(F)F)n3)c21 (single isomer, unassigned; (+)) [listing 1 of 2 here] |  |  |  | 102 | 100 | 
O=C(O)CCCCN(CCc1ccccc1OCc1ccc(CCc2ccccc2)cc1)Cc1ccc(C(=O)O)cc1 [CINACIGUAT] |  | 1 | 4 | 93 | 15 | 
CCc1cc(OCC2=C(c3cccc(-n4ncc(C(=O)O)c4C)n3)CCCC2C)ccc1C1CCN(C(=O)C2CC2)CC1 (stereo in doubt; (-)-24) [listing 1 of 2 here] |  |  |  | 101 |  | 
CCc1cc(OCC2=C(c3cccc(-n4ncc(C(=O)O)c4C(F)(F)F)n3)CCCC2C)ccc1C1CCN(C(=O)C2CC2)CC1 (single isomer, unassigned; (+)) [listing 1 of 2 here] |  |  |  | 102 | 85 | 
Cc1cc2c(c(-c3cccc(-n4ncc(C(=O)O)c4C(F)(F)F)n3)c1)C(Nc1ccc(C3CCN(C(=O)C4CC4)CC3)cc1C)CC2 (single isomer, unassigned; (-)) [listing 1 of 2 here] |  |  |  | 99 |  | 
CCc1cc(OCC2=C(c3cccc(-n4ncc(C(=O)O)c4C(F)(F)F)n3)CCCC2C)ccc1C1CCN(C(=O)C2CC2)CC1 (stereo in doubt; (-)-17) [listing 1 of 2 here] |  |  |  | 100 | 63 | 
Cc1cc(C2CCN(C(=O)C3CC3)CC2)ccc1NC1CCc2cccc(-c3cccc(-n4ncc(C(=O)O)c4C)n3)c21 (stereo in doubt; (-)-23) [listing 2 of 2 here] |  |  |  | 102 | 82 | 
Cc1c(C(=O)O)cnn1-c1nc(-c2cccc(C(F)(F)F)c2)cs1 |  | 162 |  | 105 |  | 
Cc1cc(C2CCN(C(=O)C3CC3)CC2)ccc1NC1CCc2cccc(-c3cccc(-n4ncc(C(=O)O)c4C(F)(F)F)n3)c21 (single isomer, unassigned; (-)) [listing 1 of 2 here] |  |  |  | 101 | 97 | 
Cc1cc(C2CCN(C(=O)C3CC3)CC2)ccc1NC1CCc2cccc(-c3cccc(-n4ncc(C(=O)O)c4C)n3)c21 (stereo in doubt; (+)-23) [listing 2 of 2 here] |  |  |  | 104 | 106 | Activity [10]: Active
Cc1cc2c(c(-c3cccc(-n4ncc(C(=O)O)c4C(F)(F)F)n3)c1)C(Nc1ccc(C3CCN(C(=O)C4CC4)CC3)cc1C)CC2 (single isomer, unassigned; (+)) [listing 1 of 2 here] |  |  |  | 101 | 85 | 
Cc1cc(C2CCN(C(=O)C3CC3)CC2)ccc1OC1CCc2cccc(-c3cccc(-n4ncc(C(=O)O)c4C(F)(F)F)n3)c21 (single isomer, unassigned; (-)) [listing 1 of 2 here] |  |  |  | 100 |  | 
CCc1cc(OCC2=C(c3cccc(-n4ncc(C(=O)O)c4C)n3)CCCC2C)ccc1C1CCN(C(=O)C2CC2)CC1 (single isomer, unassigned; (+)) [listing 2 of 2 here] |  |  |  | 101 | 120 | Activity [10]: Active
O=C(Nc1ccc(S(=O)(=O)N2CCOCC2)cc1)c1cc(Cl)ccc1NS(=O)(=O)c1ccc(Cl)s1 |  | 870 |  | 95 |  | 
Cc1cc(C2CCNCC2)ccc1OCc1ccsc1-c1cccc(-n2ncc(C(=O)O)c2C(F)(F)F)n1 |  | 4200 |  | 73 |  | 

The next lines start with results.

EC50 [4] [nM] | EC50 ([4]; CHO-K1, 1 h) [nM] | EC50 ([2]; Homo sapiens, GTM3, 0.5 h) [nM] | SMILES | Emax [5] [%] | Emax [6] [%] | also measured
< 0.5 |  |  | Cc1cc(C2CCN(C(=O)C3CC3)CC2)ccc1NC1CCc2cccc(-c3cccc(-n4ncc(C(=O)O)c4C(F)(F)F)n3)c21 (single isomer, unassigned; (+)) [listing 1 of 2 here] |  |  | Activity [1]: Toxic; EC50 [2]: 3 nM; Activity [3]: Toxic
17 |  |  | Cc1cc(C2CCN(C(=O)C3CC3)CC2)ccc1NC1CCc2cccc(-c3cccc(-n4ncc(C(=O)O)c4C)n3)c21 (stereo in doubt; (-)-23) [listing 1 of 2 here] |  |  | EC50 [2]: 490 nM
 | 2.5 |  | Cc1cc(C2CCN(C(=O)C3CC3)CC2)ccc1OCC1=C(c2cccc(-n3ncc(C(=O)O)c3C(F)(F)F)n2)CCC1 | 101 |  | 
 | 2.5 | 320 | Cc1cc(C2CCN(C(=O)C3CC3)CC2)ccc1OC1CCc2cccc(-c3cccc(-n4cc(C(=O)O)cn4)n3)c21 (single isomer, unassigned; (+)) | 103 | 70 | 
 | 430 |  | Cc1cc(C2CCN(CC3CC3)CC2)ccc1OCc1ccsc1-c1cccc(-n2ncc(C(=O)O)c2C(F)(F)F)n1 | 88 |  | 
 | 1 | 140 | CCc1cc(OCC2=C(c3cccc(-n4ncc(C(=O)O)c4C(F)(F)F)n3)CCCC2(C)C)ccc1C1CCN(C(=O)C2CC2)CC1 | 99 | 71 | 
 | 4.5 |  | Cc1cc(C2CCN(C(=O)C3CC3)CC2)ccc1OCc1ccsc1-c1cccc(-n2ncc(C(=O)O)c2C(F)(F)F)n1 | 102 |  | 
24 |  |  | Cc1cc2c(c(-c3cccc(-n4ncc(C(=O)O)c4C(F)(F)F)n3)c1)C(Nc1ccc(C3CCN(C(=O)C4CC4)CC3)cc1C)CC2 (single isomer, unassigned; (-)) [listing 2 of 2 here] |  |  | 
 | 6 | 160 | CCc1csc(-c2cccc(-n3ncc(C(=O)O)c3C(F)(F)F)n2)c1COc1ccc(C2CCN(C(=O)C3CC3)CC2)cc1C | 105 | 70 | 
 | 2 | 180 | CCc1cc(COc2ccc(C3CCN(C(=O)C4CC4)CC3)cc2C)c(-c2cccc(-n3ncc(C(=O)O)c3C(F)(F)F)n2)s1 | 103 | 68 | 
< 0.5 |  |  | Cc1cc(C2CCN(C(=O)C3CC3)CC2)ccc1NC1CCc2cccc(-c3cccc(-n4ncc(C(=O)O)c4C)n3)c21 (stereo in doubt; (+)-23) [listing 1 of 2 here] |  |  | Activity [7]: Non-Toxic; Activity [8]: Non-Toxic; EC50 [2]: 5 nM; pKa [9]: 4.3
3 |  |  | CCc1cc(OCC2=C(c3cccc(-n4ncc(C(=O)O)c4C)n3)CCCC2C)ccc1C1CCN(C(=O)C2CC2)CC1 (stereo in doubt; (-)-24) [listing 2 of 2 here] |  |  | 
 | < 0.1 | 53 | Cc1cc(COc2ccc(C3CCN(C(=O)C4CC4)CC3)cc2C)c(-c2cccc(-n3ncc(C(=O)O)c3C(F)(F)F)n2)s1 | 101 | 100 | 
1 |  |  | CCc1cc(OCC2=C(c3cccc(-n4ncc(C(=O)O)c4C(F)(F)F)n3)CCCC2C)ccc1C1CCN(C(=O)C2CC2)CC1 (single isomer, unassigned; (+)) [listing 2 of 2 here] |  |  | Activity [1]: Toxic; EC50 [2]: 6 nM; Activity [3]: Toxic
1 |  | 10 | Cc1cc(C2CCN(C(=O)C3CC3)CC2)ccc1OC1CCc2cccc(-c3cccc(-n4ncc(C(=O)O)c4C(F)(F)F)n3)c21 (single isomer, unassigned; (+)) [listing 2 of 2 here] |  |  | 
< 0.5 |  | 9 | CCc1cc(OCC2=C(c3cccc(-n4ncc(C(=O)O)c4C)n3)CCCC2C)ccc1C1CCN(C(=O)C2CC2)CC1 (single isomer, unassigned; (+)) [listing 1 of 2 here] |  |  | Activity [7]: Non-Toxic; Activity [8]: Non-Toxic
 | 0.35 | 85 | Cc1cc(C2CCN(C(=O)C3CC3)CC2)ccc1OCC1=C(c2cccc(-n3ncc(C(=O)O)c3C(F)(F)F)n2)CCCC1 | 101 | 110 | 
9 |  |  | CCc1cc(OCC2=C(c3cccc(-n4ncc(C(=O)O)c4C(F)(F)F)n3)CCCC2C)ccc1C1CCN(C(=O)C2CC2)CC1 (stereo in doubt; (-)-17) [listing 2 of 2 here] |  |  | EC50 [2]: 170 nM
 | < 0.5 | 40 | Cc1cc(C2CCN(C(=O)C3CC3)CC2)ccc1OCc1c(C)csc1-c1cccc(-n2ncc(C(=O)O)c2C(F)(F)F)n1 | 100 | 100 | 
 | 25 |  | CCC(=O)N1CCC(c2ccc(OCc3ccsc3-c3cccc(-n4ncc(C(=O)O)c4C(F)(F)F)n3)cc2)CC1 | 101 |  | 
1 |  | 55 | Cc1cc2c(c(-c3cccc(-n4ncc(C(=O)O)c4C(F)(F)F)n3)c1)C(Nc1ccc(C3CCN(C(=O)C4CC4)CC3)cc1C)CC2 (single isomer, unassigned; (+)) [listing 2 of 2 here] |  |  | pKa [9]: 3.1
7 |  |  | Cc1cc(C2CCN(C(=O)C3CC3)CC2)ccc1OC1CCc2cccc(-c3cccc(-n4ncc(C(=O)O)c4C(F)(F)F)n3)c21 (single isomer, unassigned; (-)) [listing 2 of 2 here] |  |  | 
37 |  |  | Cc1cc(C2CCN(C(=O)C3CC3)CC2)ccc1NC1CCc2cccc(-c3cccc(-n4ncc(C(=O)O)c4C(F)(F)F)n3)c21 (single isomer, unassigned; (-)) [listing 2 of 2 here] |  |  | EC50 [2]: 1200 nM
 | 0.15 | 520 | Cc1cc(C2CCN(C(=O)C3CC3)CC2)ccc1OCc1cc(Cl)sc1-c1cccc(-n2ncc(C(=O)O)c2C(F)(F)F)n1 | 99 | 97 | 
